Experimental data: ChEMBL document CHEMBL4390678, “Structure-Activity Relationship of Purine and Pyrimidine Nucleotides as Ecto-5'-Nucleotidase (CD73) Inhibitors” (J Med Chem, 2019)

Key:
5'-nucleotidase [1] = target: T1, 5'-nucleotidase (Rattus norvegicus, UniProt P21588); assay: Inhibition of recombinant rat C-terminal His-tagged soluble form of CD73 expressed in baculovirus infected Sf9 insect cells using [2,8-3H]AMP as substrate measured after 25 mins by scintillation counting method
T1 sequence (P21588 whole entry): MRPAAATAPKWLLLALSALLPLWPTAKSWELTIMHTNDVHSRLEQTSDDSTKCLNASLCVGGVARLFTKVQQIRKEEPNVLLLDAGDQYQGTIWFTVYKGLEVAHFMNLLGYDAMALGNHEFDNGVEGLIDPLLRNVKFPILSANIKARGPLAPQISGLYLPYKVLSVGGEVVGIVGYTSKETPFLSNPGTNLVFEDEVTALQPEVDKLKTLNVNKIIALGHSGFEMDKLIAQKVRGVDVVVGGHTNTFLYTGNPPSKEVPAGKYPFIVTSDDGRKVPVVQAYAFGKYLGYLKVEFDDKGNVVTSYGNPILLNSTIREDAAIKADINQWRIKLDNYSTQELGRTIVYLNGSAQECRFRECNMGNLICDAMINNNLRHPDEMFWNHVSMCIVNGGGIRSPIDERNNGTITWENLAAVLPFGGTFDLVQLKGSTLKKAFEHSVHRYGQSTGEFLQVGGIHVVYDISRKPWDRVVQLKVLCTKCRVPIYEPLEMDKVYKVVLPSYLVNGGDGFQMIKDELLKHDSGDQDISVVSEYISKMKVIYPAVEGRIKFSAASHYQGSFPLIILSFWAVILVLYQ
Summary of the method: (§1)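 Enzyme is soluble rat CD73 from Sf9 cells, 1.63 ng per vial, in 25 mM Tris, 140 mM NaCl, 25 mM NaH2PO4, pH 7.4. […] Stopped by LaCl3 precipitation and GF/B filtration, then counted. Each compound first screened at 1 µM.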

[2] = target: T2, 5'-nucleotidase (Rattus norvegicus) (UniProt P21588); assay: Inhibition of recombinant rat C-terminal His-tagged soluble form of CD73 expressed in baculovirus infected Sf9 insect cells at 1 uM using [2,8-3H]AMP as substrate measured after 25 mins by scintillation counting method relative to control; summary of the method: as §1
T2 sequence (whole entry): T1 sequence (P21588 whole entry)

5'-nucleotidase [3] = target: T3, 5'-nucleotidase (Homo sapiens, UniProt P21589); assay: Inhibition of recombinant human C-terminal His-tagged soluble form of CD73 expressed in baculovirus infected Sf9 insect cells using [2,8-3H]AMP as substrate measured after 25 mins by scintillation counting method
Summary of the method: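 Soluble human CD73 lacking the GPI signal, with a C-terminal 6xHis tag, secreted from baculovirus-infected Sf9 cells and purified on Ni-NTA; 0.365 ng per vial. […] Product separated by lanthanum chloride precipitation and filtration, then scintillation counted.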

Homo sapiens = species on record: Homo sapiens; assay: Inhibition of cytosolic nucleotidase in MaMel.65-CD73 cell cytosolic extract (unknown origin) at 100 uM using AMP as substrate preincubated for 5 mins followed by substrate addition and measured after 60 mins by malachite green oxalate dye based colorimetric method relative to control
Summary of the method: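 Cytosolic extract of CRISPR CD73-knockout MaMel.65 melanoma cells, 15.25 µg, in 50 mM Tris pH 7.0 with 100 mM KCl and 5 mM MgCl2. […] After 60 min, heat-stopped at 95°C. Released phosphate read with malachite green/molybdate at 600 nm. Levamisole 1 mM plus NaF 5 mM served as positive control. Three experiments in duplicate.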

5'-nucleotidase [4] = target: T3, 5'-nucleotidase; assay: Inhibition of CD73 in human MDA-MB-231 cell membranes using [2,8-3H]AMP as substrate measured after 25 mins by scintillation counting method
Summary of the method: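 MDA-MB-231 membranes (7.4 ng protein per vial) in 25 mM Tris, 140 mM NaCl, 25 mM NaH2PO4, pH 7.4. […] Stopped with cold LaCl3/acetate buffer pH 4.0 and filtered on GF/B. Background-subtracted and normalized to the uninhibited control.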

T3 sequence (P21589 whole entry): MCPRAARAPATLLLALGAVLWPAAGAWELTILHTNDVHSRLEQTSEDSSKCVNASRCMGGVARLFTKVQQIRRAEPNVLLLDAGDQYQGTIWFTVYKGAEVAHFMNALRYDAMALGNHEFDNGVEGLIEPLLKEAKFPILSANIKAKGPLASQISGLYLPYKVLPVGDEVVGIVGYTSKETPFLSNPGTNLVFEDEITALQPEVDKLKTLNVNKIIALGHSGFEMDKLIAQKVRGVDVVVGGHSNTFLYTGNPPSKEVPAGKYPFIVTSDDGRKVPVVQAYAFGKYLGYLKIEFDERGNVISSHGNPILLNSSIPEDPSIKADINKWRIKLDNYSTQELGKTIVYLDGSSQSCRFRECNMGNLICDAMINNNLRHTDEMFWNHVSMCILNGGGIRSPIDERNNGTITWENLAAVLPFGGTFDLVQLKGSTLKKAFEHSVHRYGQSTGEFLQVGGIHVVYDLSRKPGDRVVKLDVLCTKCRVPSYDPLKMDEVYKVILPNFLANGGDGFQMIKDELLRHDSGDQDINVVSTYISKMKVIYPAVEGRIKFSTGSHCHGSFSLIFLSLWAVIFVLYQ

SMILES | Ki (5'-nucleotidase [1]) [nM] | inhibition [2] [%] | Ki (5'-nucleotidase [3]) [nM] | inhibition (Homo sapiens) [%] | Ki (5'-nucleotidase [4]) [nM]
Nc1ncnc2c1ncn2[C@H]1C[C@H](O)[C@@H](COP(=O)(O)CP(=O)(O)O)O1 | > 1000 | 30 |  |  | 
Nc1nc(=O)n([C@@H]2O[C@H](COP(=O)(O)CP(=O)(O)O)[C@@H](O)[C@H]2O)cc1I | 502 | > 50 |  |  | 
Nc1ncnc2c1ncn2[C@@H]1O[C@H](COP(=O)(O)CP(=O)(O)O)[C@@H](O)[C@H]1N | > 1000 | 2 |  |  | 
C#Cc1cn([C@@H]2O[C@H](COP(=O)(O)CP(=O)(O)O)[C@@H](O)[C@H]2O)c(=O)[nH]c1=O | 276 | > 50 |  |  | 
O=c1ccn([C@@]23C[C@H]2[C@H](COP(=O)(O)CP(=O)(O)O)[C@@H](O)[C@H]3O)c(=O)[nH]1 | > 1000 | 12 |  |  | 
CCn1c(=O)ccn([C@@H]2O[C@H](COP(=O)(O)CP(=O)(O)O)[C@@H](O)[C@H]2O)c1=O | > 1000 | 4 |  |  | 
Nc1ccnc2c1ncn2[C@@H]1O[C@H](COP(=O)(O)CP(=O)(O)O)[C@@H](O)[C@H]1O | > 1000 | 36 |  |  | 
O=c1ccn([C@@H]2O[C@H](COP(=O)(O)CP(=O)(O)O)[C@@H](O)[C@H]2O)c(=O)[nH]1 | 1830 | > 50 |  |  | 
O=c1[nH]/c(=N/OCc2ccc3ccccc3c2)ccn1[C@@H]1O[C@H](COP(=O)(O)CP(=O)(O)O)[C@@H](O)[C@H]1O | 18.8 | > 50 | 6.88 | -5 | 6.29
Cc1cn([C@H]2C[C@H](O)[C@@H](COP(=O)(O)CP(=O)(O)O)O2)c(=O)[nH]c1=O | 639 | > 50 |  |  | 
O=c1ccn([C@@H]2O[C@H](COP(=O)(O)CP(=O)(O)O)[C@@H](O)[C@H]2F)c(=O)[nH]1 | > 1000 | 11 |  |  | 
Nc1ccn([C@H]2C[C@H](O)[C@@H](COP(=O)(O)CP(=O)(O)O)O2)c(=O)n1 | > 1000 | 18 |  |  | 
CCOP(=O)(O)OP(=O)(O)OC[C@H]1O[C@@H](n2ccc(=O)[nH]c2=S)[C@H](O)[C@@H]1O | > 1000 | 10 |  |  | 
O=c1ccn([C@@H]2O[C@H](COP(=O)(O)CP(=O)(O)O)[C@@H](O)[C@@H]2F)c(=O)[nH]1 | 1750 | > 50 |  |  | 
O=c1cnn([C@@H]2O[C@H](COP(=O)(O)CP(=O)(O)O)[C@@H](O)[C@H]2O)c(=O)[nH]1 | > 1000 | 21 |  |  | 
O=c1ccn([C@H]2C[C@H](O)[C@@H](CO[P@@](=O)(O)CP(=O)(O)O)O2)c(=O)[nH]1 | > 1000 | 37 |  |  | 
Nc1ncnc2c1ncn2[C@@H]1O[C@H](CO)[C@@H](OP(=O)(O)CP(=O)(O)O)[C@H]1N | > 1000 | 8 |  |  | 
O=c1[nH]/c(=N/OCc2ccccc2)ccn1[C@H]1C[C@H](O)[C@@H](COP(=O)(O)CP(=O)(O)O)O1 | 780 | > 50 |  |  | 
O=c1cc(O)ccn1[C@@H]1O[C@H](COP(=O)(O)CP(=O)(O)O)[C@@H](O)[C@H]1O | > 1000 | 19 |  |  | 
Cc1cn([C@@H]2O[C@H](COP(=O)(O)CP(=O)(O)O)[C@@H](O)[C@H]2O)c(=O)[nH]c1=O | 338 | > 50 |  |  | 
Nc1ncnc2c1ncn2[C@@H]1O[C@H](COP(=O)(O)CP(=O)(O)O)C[C@H]1O | 1970 | > 50 |  |  | 
O=c1[nH]c(=O)n([C@@H]2O[C@H](COP(=O)(O)CP(=O)(O)O)[C@@H](O)[C@H]2O)cc1Br | 88.7 | > 50 |  |  | 
C=C(Cl)c1cn([C@@H]2O[C@H](COP(=O)(O)CP(=O)(O)O)[C@@H](O)[C@H]2O)c(=O)n(C)c1=O | 1050 | > 50 |  |  | 

SMILES | Ki (5'-nucleotidase [1]) [nM] | inhibition [2] [%] | Ki (5'-nucleotidase [3]) [nM] | inhibition (Homo sapiens) [%] | Ki (5'-nucleotidase [4]) [nM]
C=C(Cl)c1cn([C@@H]2O[C@H](COP(=O)(O)CP(=O)(O)O)[C@@H](O)[C@H]2O)c(=O)[nH]c1=O | 424 | > 50 |  |  | 
O=c1ccn([C@@H]2O[C@H](COP(=O)(O)CP(=O)(O)O)[C@@H](O)[C@@H]2O)c(=O)[nH]1 | > 1000 | 8 |  |  | 
Cn1c(=O)ccn([C@@H]2O[C@H](COP(=O)(O)CP(=O)(O)O)[C@@H](O)[C@H]2O)c1=O | 1860 | > 50 |  |  | 
O=c1ccn([C@@H]2O[C@H](COP(=O)(O)CP(=O)(O)O)[C@@H](O)[C@H]2O)c(=O)n1Cc1ccccc1 | > 1000 | 3 |  |  | 
O=c1[nH]/c(=N\OCc2ccccc2)ccn1[C@@H]1O[C@H](COP(=O)(O)CP(=O)(O)O)[C@@H](O)[C@H]1O | 112 | > 50 |  |  | 
O=c1[nH]c(=O)n([C@@H]2O[C@H](COP(=O)(O)CP(=O)(O)O)[C@@H](O)[C@H]2O)cc1I | 162 | > 50 |  |  | 
O=c1[nH]c(=O)n([C@@H]2O[C@H](COP(=O)(O)CP(=O)(O)O)[C@@H](O)[C@H]2O)cc1Cl | 86.7 | > 50 |  |  | 
Cc1cn([C@@H]2O[C@H](COP(=O)(O)CP(=O)(O)O)[C@@H](O)[C@H]2O)c(=O)[nH]/c1=N/OCc1ccccc1 | 321 | > 50 |  |  | 
O=c1ccn([C@@H]2O[C@H](COP(=O)(O)CP(=O)(O)O)[C@@H](O)[C@H]2O)c(=S)[nH]1 | > 1000 | 7 |  |  | 
CCCn1c(=O)ccn([C@@H]2O[C@H](COP(=O)(O)CP(=O)(O)O)[C@@H](O)[C@H]2O)c1=O | > 1000 | 7 |  |  | 
Cc1cn([C@@H]2O[C@H](COP(=O)(O)CP(=O)(O)O)[C@@H](O)[C@H]2O)c(=O)nc1N | 2030 | > 50 |  |  | 
O=c1ccn([C@@H]2O[C@H](COP(=O)(O)CCP(=O)(O)O)[C@@H](O)[C@H]2O)c(=O)[nH]1 | > 1000 | 4 |  |  | 
Nc1nc(=O)n([C@@H]2O[C@H](COP(=O)(O)CP(=O)(O)O)[C@@H](O)[C@H]2O)cc1F | 349 | > 50 |  |  | 
CCn1c(=O)n([C@@H]2O[C@H](COP(=O)(O)CP(=O)(O)O)[C@@H](O)[C@H]2O)cc/c1=N\OCc1ccccc1 | 262 | > 50 |  |  | 
CO/N=c1/ccn([C@@H]2O[C@H](COP(=O)(O)CP(=O)(O)O)[C@@H](O)[C@H]2O)c(=O)[nH]1 | 257 | > 50 |  |  | 
CO[C@@H]1[C@H](O)[C@@H](COP(=O)(O)CP(=O)(O)O)O[C@H]1n1cc(C)c(=O)[nH]c1=O | > 1000 | 3 |  |  | 
Nc1ccn([C@@H]2O[C@H](COP(=O)(O)CP(=O)(O)O)[C@@H](O)[C@H]2O)c(=O)n1 | 898 | > 50 |  |  | 
Cc1cn([C@@H]2O[C@H](COP(=O)(O)CCP(=O)(O)O)[C@@H](O)[C@H]2O)c(=O)[nH]c1=O | > 1000 | 9 |  |  | 
Nc1ncnc2c1ccn2[C@@H]1O[C@H](COP(=O)(O)CP(=O)(O)O)[C@@H](O)[C@H]1O | 88.6 | > 50 |  |  | 
O=c1[nH]/c(=N/OCc2ccccc2)c(F)cn1[C@@H]1O[C@H](COP(=O)(O)CP(=O)(O)O)[C@@H](O)[C@H]1O | 85.1 | > 50 | 15.9 |  | 16.6
N[C@@H]1[C@H](O)[C@@H](COP(=O)(O)CP(=O)(O)O)O[C@H]1n1ccc(=O)[nH]c1=O | > 1000 | 2 |  |  | 
[N-]=[N+]=N[C@@H]1[C@H](O)[C@@H](COP(=O)(O)CP(=O)(O)O)O[C@H]1n1ccc(=O)[nH]c1=O | > 1000 | 9 |  |  | 
Nc1nccc2c1ncn2[C@@H]1O[C@H](COP(=O)(O)CP(=O)(O)O)[C@@H](O)[C@H]1O | > 1000 | 36 |  |  | 
